Screens (PubChem)
MDM2 E3 inh: MDM2-luciferase reporter signal enhancers, primary screen, MDM2 E3 ligase inhibitor project, cell-based, luminescence, 1536-well; signal enhancement, % at 5 µM; cell-based MDM2 ubiquitination luciferase reporter, 2 h; 0 = plate control, 100 = twice control, blank-subtracted; AID 1230, 2008; 210,000 compounds, 0.11% hits;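 active = signal enhancement of 30% or more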;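 note: luminescence tracks abundance of the self-degrading MDM2-luciferase fusion protein; higher signal means inhibition of MDM2 E3 ligase activity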
Target sequence (Q00987 whole entry, looked up, the tested form may be a part): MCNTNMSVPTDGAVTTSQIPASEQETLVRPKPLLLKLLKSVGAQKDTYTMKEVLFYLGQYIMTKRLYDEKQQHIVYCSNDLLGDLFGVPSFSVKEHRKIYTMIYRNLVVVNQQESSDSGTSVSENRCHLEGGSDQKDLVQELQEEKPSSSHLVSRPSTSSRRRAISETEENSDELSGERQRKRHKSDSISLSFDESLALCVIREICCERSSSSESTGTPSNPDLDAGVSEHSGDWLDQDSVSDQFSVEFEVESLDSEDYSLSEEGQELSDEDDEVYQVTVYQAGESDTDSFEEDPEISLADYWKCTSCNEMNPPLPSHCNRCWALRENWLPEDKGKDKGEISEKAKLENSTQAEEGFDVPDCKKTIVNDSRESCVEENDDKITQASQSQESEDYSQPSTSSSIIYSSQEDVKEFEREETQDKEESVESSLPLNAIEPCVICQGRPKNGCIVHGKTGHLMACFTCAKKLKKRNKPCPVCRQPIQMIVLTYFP
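system = mammalian cells stably expressing self-ubiquitinating, self-degrading MDM2 E3–luciferase fusion | quantity = 2000 cells per well seeded | incubation = 4 h cell settling then 2 h compound exposure, 37 °C | signal = SteadyLite luminescence, 15 min reagent step | benchmarks = plate control and blank wells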
Rad51 HR inh: human RAD51 strand exchange inhibitors, primary screen, biochemical, fluorescence; DNA repair protein RAD51 homolog 1 (Homo sapiens), Q06609; hRad51 DNA strand exchange, fluorescence dequenching; inhibition, % at 10 µM; 200,000 compounds, 0.085% hits; AID 1385, 2008;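 active = inhibition above 40% at the single screening dose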;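 note: 0% = DMSO control wells and 100% = blanks with heterologous ssDNA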
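System: hRad51 filaments on single-stranded DNA; reagent: Fluorescein- and BHQ1-tagged 47-mer duplex; compound dosing: one concentration, 10 µM final; timing: filaments 15 min 37 °C, then compound 30 min; measured by: fluorescein emission 520 nm, excitation 485 nm; benchmarks: per-plate controls and blanks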
HSV replic up: enhancers of HSV replication in host cells, fold increase, host cell viability | HSV replication augmentation in cells | AID 1956, 2009 | maximum fold increase | 220,000 compounds, 0.005% hits; in the data active = maximum fold increase above about 1.5; tested in PC3 cells
HSF1 activator: HSF-1 activators, primary screen, NIH3T3-HGL cells, MG132 stress, luminescence, single point; NIH3T3-HGL HSF-1 luciferase reporter, 8 h; 100% = twice DMSO control signal; activation, % at 9 µM; 300,000 compounds, 1.7% hits; AID 504408, 2011;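 active = mean replicate activation of at least 50% with a set share of replicates each reaching 50%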;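 note: 0% = median of the neutral control wells and 100% = twice that signal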
HSF1 inh: HSF1 inhibitors in luciferase reporter cells, primary screen, cell-based, NIH3T3, luminescence; NIH3T3-HGL HSE-luciferase, MG132-induced, luminescence 8 h; stronger effect = lower value; 300,000 compounds, 0.77% hits; activity change, negative = inhibition, % at 7.5 µM (by protocol); AID 2098, 2009;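 active = more than half of replicate wells show activity change below -50%, luminescence cut by over half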;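 note: luciferase reports HSF-1 transcriptional activity via heat shock element; 0% = median of DMSO wells and -100% = zero luminescence signal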
Hsp70 activator: Hsp70 transcriptional activators, primary screen, cell-based, HeLa, Hsp70 promoter luciferase, luminescence, 10 µM | activation, % at 10 µM | HeLa Hsp70 promoter luciferase reporter; scaled: vehicle 0, proteasome-inhibitor control 100% | 200,000 compounds, 0.04% hits;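 active = activation above the mean across all tested compounds plus 3 SD, cutoff set per campaign, cut at about 5.5% in these data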;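 note: 100% = MG132 at 30 µM as the positive control and 0% = DMSO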
An asterisk follows results filed as active; i = inactive; ? = inconclusive; / = no result shown. Compounds with a hit are over-represented: about 2.6% of the library has one in this group of screens.

SMILES	MDM2 E3 inh	Rad51 HR inh	HSV replic up	HSF1 activator	HSF1 inh	Hsp70 activator
CN(C)c1cccc(/C=C(\C#N)c2ccccc2)c1	-26	-1	i	63*	36	/
CC(C)c1ccc(/C=C/C(=O)N2CCCCCC2)cc1	-1	/	i	27	13	-1
O=C(/C=C/Nc1ccccc1)c1ccccc1	-24	/	/	88*	45	0
CC(C)(O)C#Cc1ccc(C(=O)Nc2ccc3c(c2)OCO3)s1	/	/	/	60*	41	/
O=C(CN1CCN(c2nc(-c3ccccc3)cs2)CC1)NNC(=O)c1ccco1	-8	8	i	17	-1	0
COc1ccc(S(=O)(=O)CCC(=O)Nc2cc(C)ccc2OC)cc1	-12	/	i	-73	-66*	0
Cc1cc2[nH]c(=O)c3ccccc3n2n1	-19	5	i	54*	29	0
NC(=O)c1nn(-c2ccccc2)nc1NC(=O)CN1CCCCC1	-7	-28	i	53*	16	0
COc1ccccc1CN1CC(C(=O)NCCN2CCNC2=O)CCC1=O (stereo not drawn)	/	/	/	-79	-73*	/
CCC(C)[C@H](N)C(=O)NC[C@H]1CC[C@H](C(=O)N[C@@H](Cc2ccccc2)C(=O)O)CC1 (stereo partly drawn)	/	/	/	21	5	/
COC(=O)Nc1ccc(S(=O)(=O)Nc2cccc3ccccc23)cc1	-6	-28	i	68*	33	0
Cc1[nH]c2ccccc2c1C(=O)/C=C\c1ccccc1Cl	-13	-1	i	46	43	0
CCOC(=O)N1CCN(Cc2nc3cc(NC(=O)c4ccco4)ccc3n2CC)CC1	/	/	/	-1	2	/
CC(C)Cc1ccc(C(C)C(N)=NCCc2ccccc2)cc1 (stereo not drawn)	/	/	/	19	9	/
N#CCCN1CCN(C(=S)c2ccc(-c3ccc(Cl)c(Cl)c3)o2)CC1	-6	-1	i	100*	61	0
O=S(=O)(C/C(=C/CO)S(=O)(=O)c1ccccc1)c1ccccc1	16	-1	i	-79	-77*	15*
Cc1cccc(NC(=O)CCCCCN2C(=O)c3ccccc3C2=O)n1	-6	-2	i	1	5	0
COC(=O)CN(C)C(=O)c1ccc(OC2CCN(S(=O)(=O)N(C)C)CC2)cc1	/	/	/	7	0	/
Cc1cc(C)c2[nH]c(=O)c(CN(CC3CCCO3)S(=O)(=O)c3ccc4c(c3)OCCO4)cc2c1 (stereo not drawn)	-16	-2	i	59*	24	0
CC(=O)c1ccc(N(C(=O)c2ccco2)C(C(=O)NC2CCCC2)c2ccc(N3CCOCC3)cc2)cc1 (stereo not drawn)	-12	-5	i	69*	35	1
CC(=O)NCCNC(=O)c1ccc(CSc2nc3ccccc3s2)cc1	/	/	/	-60	-59*	/
CCCOC1CCCN(C(=O)CCc2nnc(CCCCc3ccccc3)o2)C1 (stereo not drawn)	1	-7	i	56*	27	0
O=C1C=CC(=O)N1N(c1ccccc1)c1ccccc1	-9	-4	i	69*	57	0
Cc1ccc(C)c(C(=O)Cn2ncc(Cl)c(Cl)c2=O)c1	-19	/	i	9	20	0
CCCCn1c(N)c(N(CC(C)C)C(=O)CCNC(=O)c2ccc(Br)cc2)c(=O)[nH]c1=O	/	/	/	-2	3	/
SMILES	MDM2 E3 inh	Rad51 HR inh	HSV replic up	HSF1 activator	HSF1 inh	Hsp70 activator
O=C(NCCCn1ccnc1)c1nc(Cn2cc(Br)cn2)no1	/	/	/	-7	-1	/
COc1ccc(OC)c(NC(=O)CS(=O)(=O)Cc2ccccc2)c1	/	/	/	-71	-61*	/
O=C(Nc1cccc2ccccc12)c1ccc([N+](=O)[O-])s1	-7	/	i	71*	41	0
CCn1c(-c2cccs2)nc2ccccc21	13	-6	i	14	4	0
CCOc1ccc(N(CC(=O)NC2CCCCC2)C(=O)CCCC(=O)Nc2ccccn2)cc1	/	/	/	-6	-7	/
O=C(NC(=S)Nc1cccc([N+](=O)[O-])c1)c1ccccc1	-8	-9	i	1	-3	/
O=C1S/C(=C/c2ccc(N3CCOCC3)o2)C(=O)N1Cc1ccc(F)cc1	/	-80	?	155*	103	0
COc1ccccc1N(C)S(=O)(=O)c1ccc(C(=O)NC(C)c2ccccc2)cc1 (stereo not drawn)	/	/	i	-74	-67*	/
O=C(COC(=O)C1CCN(C(=O)c2ccc(Cl)cc2)CC1)c1ccco1	0	1	i	13	-3	0
CC(C)CCNC1c2ccccc2C(=O)N1Cc1ccccc1 (stereo not drawn)	/	/	/	54*	26	/
O=C(NCC1CCCO1)c1ccc(Br)o1 (stereo not drawn)	-6	41*	i	-4	-5	0
O=C(NCCCN=C1NS(=O)(=O)c2ccccc21)c1ccc(Cl)cc1	/	/	/	-7	-7	/
COc1ccc(C(=O)c2c(C(F)(F)F)oc3c2C(=O)c2ccccc2C3=O)cc1	/	10	i	-94	-94*	-1
CCCc1cc(=O)[nH]c(SCC(=O)Nc2ncc(S(=O)(=O)c3ccc([N+](=O)[O-])cc3)s2)n1	-5	-6	i	-8	-2	/
CCN(CC)C(=S)SCC(=O)c1ccc(Br)cc1	2	/	i	49	21	0
CN(/C(=N\S(=O)(=O)c1ccccc1)C(F)(F)F)c1ccccc1	10	-6	i	-64	-56*	0
Cc1ccc(NCc2nc3ccccc3n2C)cc1	-15	-4	i	11	8	0
CCC1(c2ccccc2)NC(=O)N(CC(=O)Nc2ccc(S(=O)(=O)NC3=NCCCCC3)cc2)C1=O (stereo not drawn)	/	/	/	2	-1	/
O=C(Nc1ccc(S(=O)(=O)N2CCOCC2)cc1)c1ccccc1F	/	/	/	-8	5	/
CCCC(=O)Nc1cc(-c2nn(C)c(=O)c3ccccc23)ccc1OC	-19	1	i	60*	26	0
CC(=O)Nc1cccc(Oc2ccc3c(c2)C(=O)NC3=O)c1	/	/	/	29	17	/
COc1ccc(CCNC(=O)CSc2nc3cc(Cl)ccc3o2)cc1OC	3	10	i	66*	25	0
Oc1ccc(N=Cc2ccc(OCc3ccccc3)cc2)cc1	-5	-5	i	65*	40	0
CCn1c2ccccc2c2cc(NC(=O)CSc3nnc(-c4cccc(OC)c4)n3N)ccc21	-12	-5	i	58*	20	0
Cc1ccccc1CS(=O)(=O)Cc1ccc(C(=O)NC2CCCCC2)o1	/	/	/	-1	-5	/
